Data published in PubChem BioAssay AID624466 (The Scripps Research Institute Molecular Screening Center, 2012).
About 5,400 (1.5%) of roughly 360,000 compounds were called active. Shown is part of a subset that was picked to be rich in actives. A number with no mark means an inactive call.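 The calls were made as follows: active = inhibition above a per-plate cutoff, the mean inhibition of test compounds on that plate plus 3 SD (cut at about 49% in these data); inactive = the rest.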

Target: Trace amine-associated receptor 1 (Homo sapiens) (UniProt Q96RJ0)
Sequence (Q96RJ0 whole entry, looked up): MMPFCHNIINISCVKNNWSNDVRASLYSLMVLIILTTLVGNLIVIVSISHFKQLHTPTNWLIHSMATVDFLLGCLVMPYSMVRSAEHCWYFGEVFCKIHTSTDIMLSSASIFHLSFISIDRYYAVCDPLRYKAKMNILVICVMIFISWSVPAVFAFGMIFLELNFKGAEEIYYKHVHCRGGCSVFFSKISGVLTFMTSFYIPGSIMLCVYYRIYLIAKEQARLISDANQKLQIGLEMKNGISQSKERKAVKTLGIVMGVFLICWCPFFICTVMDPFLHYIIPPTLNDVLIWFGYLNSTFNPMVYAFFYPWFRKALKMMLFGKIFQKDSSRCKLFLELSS
Test: blockers of beta-PEA-driven TAAR1 calcium signal – Fluo-8 calcium fluorescence, CHO RD-HGA16 cells, primary screen (AID 624466);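 also: 0% = DMSO plus EC80 beta-PEA response and 100% = DMSO alone without agonist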
Settings: CHO RD-HGA16 TAAR1, Fluo-8 calcium fluorescence, antagonist; at 3 µM; stronger effect = higher value
How it was run: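 Test system – hTAAR1-expressing CHO RD-HGA16 cells, Gα16-coupled · Also added – β-PEA at EC80 concentration, post-compound challenge · Compound – 3 µM, single point · Incubation – dye loading 75 min at 37 °C, then 30 min room temperature · Measured by – Fluo-8 intracellular calcium dye fluorescence, real-time kinetic reads · Benchmarks – vehicle and agonist controls · Replicates – singlicate, one well per test compound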

With `COc1ccc2[nH]cc(/C=C(/C#N)S(=O)(=O)c3ccccc3)c2c1` the inhibition was 51% (active).
For `OC(CN=c1sc2ccccc2n1CC(O)COc1ccccc1)COc1ccccc1` (centres undefined), the inhibition was 67.2% (active).
`O=C(COC(=O)CCCSc1nc2ccccc2[nH]1)Nc1ccc(Oc2ccccc2)cc1` was tested, and the inhibition was 67.1% (active).
In the case of `CC(=O)Nc1ccc(-c2csc(NC(=O)Nc3ccccc3)n2)cc1`, the inhibition is reported as 63.2% (active).
For `O=C(NCC1CCCO1)c1cc2c([nH]c3ccccc32)c(-c2ccc(F)cc2)n1` (centres undefined), the inhibition was 74.8% (active).
For `Cc1ccc(/C=C/C(=O)Nc2ccc([N+](=O)[O-])c(NC(=O)/C=C/c3ccc(C)o3)c2)o1`, the inhibition was 48.8% (active).
With `COC(=O)c1sccc1NC(=O)c1cc(OC)c(OC)c(OC)c1` the inhibition was 52.3% (active).
With `O=C(NN=Cc1ccccc1O)NN=Cc1ccccc1O` the inhibition was 53.9% (active).
In the case of `O=C(CCc1ccccc1)Nc1cccc(-c2nnc(-c3ccco3)o2)c1`, the inhibition is reported as 56.8% (active).
For `O=C(O)C1C2C=CC(O2)C1C(=O)NCCc1cccc(Cl)c1` (centres undefined), the inhibition was 70.5% (active).
With `O=C(/C=C/c1ccco1)Nc1ccc(Oc2ccccc2)cc1` the inhibition was 52.3% (active).
`c1ccc(C(=NNc2nc3ccccc3s2)c2ccccn2)cc1` was tested, and the inhibition was 53.9% (active).
In the case of `CSc1nc(-c2ccccc2)nc(C(Cl)Cl)n1`, the inhibition is reported as 58.9% (active).
With `COc1cccc(NC(=O)[C@H](Cc2c[nH]c3ccccc23)NC(=O)[C@@H]2Cc3ccccc3CN2)c1` the inhibition was 49.5% (active).
`COc1ccc(CNC(=O)COc2ccccc2C(=O)c2cnn(-c3ccccc3)c2)cc1OC` was tested, and the inhibition was 54% (active).
In the case of `O=C(O)c1ccc(NC(=O)c2cn(-c3ccccc3)nc2-c2ccc(Cl)cc2)cc1`, the inhibition is reported as 73.7% (active).
With `O=C(NNC(=S)NC(=O)c1cn(-c2ccccc2)nc1-c1ccccc1)c1ccncc1` the inhibition was 49.8% (active).
For `COc1cc(/C=C2/C(=O)ON=C2C)ccc1OCc1ccccc1F`, the inhibition was 51.4% (active).
`CCCOc1ccc(F)cc1-c1cc(C(=O)NCc2ccc(F)cc2)[nH]n1` was tested, and the inhibition was 53.6% (active).

First: COc1ccc2[nH]cc(CCN3C(=O)c4ccc(C(=O)O)cc4C3=O)c2c1
Second: COc1ccc(CNC(=O)[C@H](Cc2c[nH]c3ccccc23)NC(C)=O)cc1OC
The inhibition of the first is lower: -11.2% for the first, -1.22% for the second.

First: COc1ccc(NS(=O)(=O)c2ccc(Oc3c(C#N)cccc3C#N)cc2)cc1
Second: COc1ccc(NC(=O)[C@H](NC(=O)[C@@H]2Cc3ccccc3CN2)c2ccccc2)cc1
The inhibition of the first is higher: 38.8% for the first, -18% for the second.

Going from `CC(C)c1ccc(OCC(O)Cn2cnc3ccccc32)cc1` (centres undefined) to `Cc1cccc(OCC(O)Cn2c(=N)n(CCN3CCOCC3)c3ccccc32)c1` (centres undefined), the inhibition falls from -0.64% to -7.65%.

Going from `O=C(COC(=O)CCc1nc2ccccc2c(=O)[nH]1)Nc1ccc(N2CCOCC2)cc1` to `CC(C)(C)c1ccc(NC(=O)COC(=O)CCc2nc3ccccc3c(=O)[nH]2)cc1`, the inhibition rises from 0.61% to 6.51%.

First: Nc1nc2c(ncn2[C@@H]2O[C@H](C(=O)N[C@H](Cc3ccccc3)C(=O)NCC3CCCCC3)[C@@H](O)[C@H]2O)c(=O)[nH]1
Second: Nc1nc2c(ncn2[C@@H]2O[C@H](C(=O)N[C@@H](Cc3ccccc3)C(=O)NCc3ccccc3)[C@@H](O)[C@H]2O)c(=O)[nH]1
The inhibition of the first is lower: -12.4% for the first, -6.97% for the second.

First: O=C(Cn1cncn1)N/N=C/c1c2ccccc2cc2ccccc12
Second: O=C(N/N=C/c1ccccc1O)/C(=C/c1ccccc1)CCO
The inhibition of the first is lower: -12.2% for the first, 12.2% for the second.

First: Cc1ccc(S(=O)(=O)N[C@H](CO)C(C)C)cc1
Second: Cc1ccc(S(=O)(=O)N(c2cccc(C)c2)C2CCS(=O)(=O)C2)cc1 (centres undefined)
The inhibition of the first is lower: -9.25% for the first, -4.68% for the second.

Compared with `NC(c1ccccc1)c1csc(NC(=O)Nc2cccc(C(F)(F)F)c2)n1` (centres undefined), `Cc1ccc(NC(=O)Nc2cc(-c3ccccc3)nn2C)cc1Cl` is lower in inhibition: 35.6% for the first, 8.7% for the second.

Compared with `CCCC(CNC(=O)COC(=O)C1=NNC(=O)CC1)c1ccc(Cl)cc1Cl` (centres undefined), `COc1ccc(CNC(=O)COC(=O)c2sccc2C)cc1OC` is lower in inhibition: -3.84% for the first, -9.87% for the second.

Going from `COCCCNC(=O)C1CC(=O)N(c2ccc(C)cc2)C1` (centres undefined) to `Cc1ccc(-c2nn(-c3ccccc3)cc2C(=O)NCCCN2CCCC2=O)cc1`, the inhibition falls from -3.91% to -7.1%.

First: COc1ccc2cc(C(=O)NCC3CCCO3)[nH]c2c1 (centres undefined)
Second: COc1ccc(N/N=C2/CCCCC2=O)cc1
The inhibition of the first is lower: -16.3% for the first, -11.3% for the second.

Compared with `O=C(NCCCO)c1cc2c([nH]c3ccccc32)c(-c2ccc(F)cc2)n1`, `O=C(NCCCN1CCOCC1)c1cn(-c2ccccc2)nc1-c1ccc(F)cc1` is lower in inhibition: 23.9% for the first, 3.41% for the second.

First: CC(=O)Nc1cccc(-c2cc(NC=O)c3ncc(-c4ccc(F)c(Cl)c4)n3c2)c1
Second: CCCOc1ccc(F)cc1-c1cc(C(=O)Nc2ccc(F)c(Cl)c2)[nH]n1
The inhibition of the first is higher: 39% for the first, 38.5% for the second.

First: Cc1c(C)n2c(SCC(=O)N3CCCC3)nnc2[nH]c1=O
Second: CC(C)(C)n1nc2c(c1NC(=O)c1ccc(S(=O)(=O)N3CCCC3)cc1)CS(=O)C2 (centres undefined)
The inhibition of the first is lower: -9.03% for the first, 4.79% for the second.

Going from `CN1CCCCC(NC(=O)C(C)(C)C)C1=O` (centres undefined) to `CCCCNC(=O)OC1CC2CC1[C@H]1CCCCN1C2=O` (some centres undefined), the inhibition rises from -14% to -1.17%.

First: COC(=O)/C=C\C(=O)Nc1cccc([N+](=O)[O-])c1
Second: COc1cccc(NC(=O)COC(=O)/C=C/c2ccco2)c1
The inhibition of the first is higher: -1.13% for the first, -14.3% for the second.

First: Cc1ccc(/C=C/C(=O)Nc2cc(S(=O)(=O)N3CCCCCC3)ccc2OCC(F)(F)F)o1
Second: COCCNC(=S)Nc1cc(S(=O)(=O)N2CCOCC2)ccc1N1CCCCC1
The inhibition of the first is higher: -13.9% for the first, -23.6% for the second.

Compared with `CC(C(=O)N=Nc1c(O)n(C)c2ccc(Br)cc12)n1cnc2ccccc2c1=O` (centres undefined), `CC(C)CC1NC(=O)c2cc(Cl)ccc2-n2c1nc1ccccc1c2=O` (centres undefined) is lower in inhibition: -6.29% for the first, -6.66% for the second.

Going from `COCc1[nH]nc2c1C(c1ccccc1)N(c1ccccc1)C2=O` (centres undefined) to `C/C(=N/Nc1nc(-c2ccccc2)c(CC(=O)O)s1)c1ccccc1`, the inhibition rises from -20.8% to 24.8%.

First: O=[N+]([O-])c1ccc(N2CCNCC2)cc1NCc1cccnc1
Second: NC(=O)C1CCN(C(=O)c2cn(-c3ccccc3)nc2-c2cccnc2)CC1
The inhibition of the first is higher: 13.4% for the first, -9.79% for the second.

Going from `COc1ccc(Cc2nnc(NC(=O)c3cc(OC)c(OC)c(OC)c3)s2)cc1OC` to `COc1ccc(CNC(=O)COC(=O)c2c(C)nn(-c3ccccc3)c2C)cc1OC`, the inhibition rises from -43.4% to -1.94%.

First: COC(=O)c1sccc1NC(=O)CCC1CCCC1
Second: CCc1ccc(NC(=O)C(=O)N/N=C(\C)CC(=O)NCCOC)cc1
The inhibition of the first is higher: 15.8% for the first, -6% for the second.

Compared with `CCOC(=O)[C@]12CCC=C1N(Cc1ccco1)C(=O)[C@H](CC(=O)NCc1cccc(C(F)(F)F)c1)C2`, `CCOC(=O)[C@]12CCC=C1N(Cc1cccc3ccccc13)C(=O)[C@H](CC(=O)NCc1cccc(C(F)(F)F)c1)C2` is higher in inhibition: -12.7% for the first, -4.64% for the second.

Compared with `O=S1(=O)CC(N2CCN(CCO)CC2)CN1Cc1cn(Cc2cccc(Cl)c2)nn1` (centres undefined), `O=S1(=O)c2ccc(Br)cc2-n2nncc2CN1Cc1cccc(Cl)c1` is higher in inhibition: -8.99% for the first, 3.33% for the second.

Going from `Oc1ccccc1C=NC1CCCCC1N=Cc1ccccc1O` (centres undefined) to `O=C(O)/C=C\C(=O)Nc1ccc(OCc2ccccc2)cc1`, the inhibition rises from 0.73% to 4.01%.

Going from `CN1C(=O)C(Br)(Br)CC1c1cccnc1` (centres undefined) to `CC1=NOC(=O)/C1=C\c1ccccc1`, the inhibition falls from -9.8% to -15%.

First: C/C(=N/NC(=O)CCc1ccccc1)c1ccco1
Second: O=C(CSc1nnc(-c2ccco2)o1)NCC(=O)c1ccccc1
The inhibition of the first is higher: -8.62% for the first, -36% for the second.

Going from `COC1(C2=NCCN2)COc2ccccc2O1` (centres undefined) to `COc1cc(OC)nc(N/N=C(\c2ccccc2)c2ccncc2)n1`, the inhibition rises from -15.3% to 5.98%.

First: O=C(NCCc1ccccc1)C1CC1
Second: O=C(NCCN1CCOCC1)C1CCN(S(=O)(=O)c2ccccc2)CC1
The inhibition of the first is lower: 1.61% for the first, 1.73% for the second.

First: O=C(O)C1C2C=CC(O2)C1C(=O)Nc1ccccn1 (centres undefined)
Second: CC[C@H](NC(=O)[C@H](Cc1ccccc1)NC(=O)[C@H]1O[C@@H](n2cnc3c(=O)[nH]c(N)nc32)[C@H](O)[C@@H]1O)c1ccccc1
The inhibition of the first is higher: 13.6% for the first, -41.7% for the second.

First: Cc1nc2c(C(=O)NCc3cccs3)cnn2c(C)c1Cc1ccc(F)cc1
Second: CCCOc1ccc(F)cc1-c1cc(C(=O)Nc2ccc(F)cc2)[nH]n1
The inhibition of the first is lower: 9.05% for the first, 15.5% for the second.

First: CCCCCCCCN1C(=O)[C@@H](CC(=O)NCc2ccc(C)o2)C[C@@]2(C(=O)OC)C1=C[C@H](C(C)(C)C)O[C@@H]2C
Second: COc1ccc(CNS(=O)(=O)c2cc(Br)ccc2Br)cc1
The inhibition of the first is lower: -36.1% for the first, -2.96% for the second.

First: Clc1ccc2nc(-c3ccccc3)nc(C(Cl)Cl)c2c1
Second: CSc1ccc(C#N)cc1NC(=O)c1ccc(Cl)cc1
The inhibition of the first is higher: 2.4% for the first, -1.99% for the second.

Compared with `Cc1cccc(C)c1NC(=O)C(c1cccc2ccccc12)n1c(=O)c(-c2ccco2)nc2ccccc21` (centres undefined), `Cc1cccc(C)c1NC(=O)C(c1cccc(F)c1)N1CCN(C)CC1` (centres undefined) is lower in inhibition: -9.07% for the first, -12.4% for the second.

First: Cc1ccc(-c2nn(-c3ccccc3)cc2C(=O)Nc2cccc(S(=O)(=O)N3CCOCC3)c2)cc1
Second: C#CCOc1ccc(/C=C2/C(=O)ON=C2C)cc1OCC
The inhibition of the first is lower: 11% for the first, 12.6% for the second.
